The target of one series is Acetylcholinesterase (Electrophorus electricus, UniProt O42275). Briefly: Inhibition of electric eel AChE type 6S by Ellman's assay. A general note: In Ellman's method for cholinesterases, released thiocholine reacts with DTNB.
Another series has as its target Butyrylcholinesterase (Equus caballus, UniProt Q9N1N9). Put plainly: Inhibition of equine serum BuChE by Ellman's assay. The gist of the method:
(§1)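 Ellman photometric assay with electric eel AChE (type VI-S) or equine serum BChE (enzyme solution 2.5 U/mL) in phosphate buffer, pH 8.0. Enzyme and inhibitor stand together for 5 min, then DTNB is added. The reaction starts with acetylthiocholine (AChE) or butyrylthiocholine (BChE), and A412 is read 2.5 min later at 25 °C. At least five concentrations (highest 10^-4 M final) are run in triplicate. Percent activity versus the no-inhibitor reference is plotted against log concentration; each value is the mean of ≥3 independent runs.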

A short description of series [1]: Selectivity ratio of IC50 for electric eel AChE to IC50 for equine serum BuChE.
A short description of series [2]: Cytotoxicity against mouse brain N11 cells from by MTT assay. The series is classed as cell-based. The gist of the method:
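N11 microglia (embryonic mouse brain, retrovirus-immortalized) were kept in DMEM with 10% heat-inactivated FCS and 2 mM glutamine. Cells were seeded at 5×10³/well and grown 24 h, then exposed 24 h to compound or solvent in phenol-red-free medium with 1% FCS.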

Series [3] in a line: Antioxidant scavenging activity against AAPH-induced peroxyl radical assessed as trolox equivalent per uM of compound by ORAC-fluorescein assay. The class given is physicochemical. The gist of the method: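 Peroxyl radicals generated by AAPH (12 mM final) at 37 °C in 75 mM phosphate buffer pH 7.4. Sample (0.5–10 µM) was preincubated 15 min with fluorescein (300 nM final), then AAPH added. Fluorescence (ex 485/em 535 nm) read every 60 s for 90 min. Net AUC vs blank was calibrated against Trolox (1–8 µM final). Each run fourfold, at least four independent runs.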

Series [4] concerns the target Acetylcholinesterase (Electrophorus electricus) (UniProt O42275). Briefly: Inhibition of electric eel AChE at 10 uM by Ellman's assay. The gist of the method:
as §1

Sequence of Acetylcholinesterase (O42275 whole entry): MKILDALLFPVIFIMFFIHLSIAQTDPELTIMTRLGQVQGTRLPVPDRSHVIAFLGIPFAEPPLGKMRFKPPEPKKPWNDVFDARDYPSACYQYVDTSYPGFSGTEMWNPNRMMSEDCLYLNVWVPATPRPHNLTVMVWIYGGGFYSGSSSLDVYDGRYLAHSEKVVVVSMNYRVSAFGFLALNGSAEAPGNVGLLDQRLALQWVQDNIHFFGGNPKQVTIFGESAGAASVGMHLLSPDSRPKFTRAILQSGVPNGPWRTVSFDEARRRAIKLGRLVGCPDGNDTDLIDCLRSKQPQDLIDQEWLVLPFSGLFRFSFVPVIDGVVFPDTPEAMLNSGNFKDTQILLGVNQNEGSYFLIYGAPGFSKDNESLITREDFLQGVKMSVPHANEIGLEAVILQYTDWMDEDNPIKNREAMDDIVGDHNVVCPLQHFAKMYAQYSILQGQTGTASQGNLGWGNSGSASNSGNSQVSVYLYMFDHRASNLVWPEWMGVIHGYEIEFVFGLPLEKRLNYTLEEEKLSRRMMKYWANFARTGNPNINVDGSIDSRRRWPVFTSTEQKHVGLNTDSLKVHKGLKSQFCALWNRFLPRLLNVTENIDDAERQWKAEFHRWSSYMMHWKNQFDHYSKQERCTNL
Sequence of Butyrylcholinesterase (Q9N1N9 whole entry): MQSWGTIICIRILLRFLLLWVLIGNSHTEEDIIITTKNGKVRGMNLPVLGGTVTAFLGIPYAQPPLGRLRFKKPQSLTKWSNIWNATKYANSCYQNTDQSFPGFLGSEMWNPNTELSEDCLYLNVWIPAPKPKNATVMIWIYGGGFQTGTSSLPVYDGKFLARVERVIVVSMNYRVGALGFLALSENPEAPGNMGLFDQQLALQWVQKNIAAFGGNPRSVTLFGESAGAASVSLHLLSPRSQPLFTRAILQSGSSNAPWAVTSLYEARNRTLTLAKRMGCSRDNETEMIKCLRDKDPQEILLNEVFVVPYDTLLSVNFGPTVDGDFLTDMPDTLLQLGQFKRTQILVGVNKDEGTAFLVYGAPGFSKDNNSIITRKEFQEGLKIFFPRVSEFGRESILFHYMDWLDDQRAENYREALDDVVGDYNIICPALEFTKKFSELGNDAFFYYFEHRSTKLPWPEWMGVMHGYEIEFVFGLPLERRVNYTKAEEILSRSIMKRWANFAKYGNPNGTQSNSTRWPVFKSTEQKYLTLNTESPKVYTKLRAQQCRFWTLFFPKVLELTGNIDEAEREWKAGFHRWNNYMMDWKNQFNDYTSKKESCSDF
Sequence of Acetylcholinesterase (Electrophorus electricus) (O42275 24-633 limits assumed): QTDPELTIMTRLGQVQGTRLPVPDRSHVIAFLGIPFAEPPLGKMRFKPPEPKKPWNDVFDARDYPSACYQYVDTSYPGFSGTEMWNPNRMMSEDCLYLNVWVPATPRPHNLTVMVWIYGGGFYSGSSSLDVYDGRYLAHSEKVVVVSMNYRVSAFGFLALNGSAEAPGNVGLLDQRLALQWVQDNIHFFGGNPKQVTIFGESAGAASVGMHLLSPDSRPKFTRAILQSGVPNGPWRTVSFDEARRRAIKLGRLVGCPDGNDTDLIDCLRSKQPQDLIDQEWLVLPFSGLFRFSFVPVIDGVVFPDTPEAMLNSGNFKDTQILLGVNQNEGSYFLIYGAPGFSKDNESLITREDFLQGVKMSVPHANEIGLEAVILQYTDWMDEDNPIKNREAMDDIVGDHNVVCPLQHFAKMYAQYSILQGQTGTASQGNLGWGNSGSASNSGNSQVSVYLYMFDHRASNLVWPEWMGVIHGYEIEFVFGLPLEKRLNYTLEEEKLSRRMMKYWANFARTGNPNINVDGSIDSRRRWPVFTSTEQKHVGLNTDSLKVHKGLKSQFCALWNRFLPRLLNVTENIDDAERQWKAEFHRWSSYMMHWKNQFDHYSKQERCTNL

Turning to `NCCCCCCCC/N=c1/c2ccc(Cl)cc2nc2n1CCC2`, the values for the IC50 (at Acetylcholinesterase; against Butyrylcholinesterase; in series [2]) were 130 nM, 12 nM and 6270 nM, respectively. The Ratio IC50 in series [1] worked out at 10.7. The Activity in series [3] is 0.1.

In the case of `O=C(CCCCC1CCSS1)NCCCCCCCC/N=c1/c2ccccc2nc2n1CCCCCC2` (stereo unspecified), the inhibition in series [4] is below 10%. Besides, the IC50 at Butyrylcholinesterase worked out at 23 nM; in series [2] it was 6540 nM. In addition, the Ratio IC50 in series [1] was above 5000. Besides, in series [3], the Activity is given as 0.4.

`NCCCCCCC/N=c1/c2ccc(Cl)cc2nc2n1CCC2`: the IC50 at Acetylcholinesterase stood at 4060 nM; on Butyrylcholinesterase, 710 nM. In addition, the Ratio IC50 in series [1] worked out at 5.7.

As to `c1ccc(C/N=c2/c3ccccc3nc3n2CCCCCCC3)cc1`, the IC50 is above 500000 nM at Acetylcholinesterase and 1100 nM on Butyrylcholinesterase.

Regarding `NCCC/N=c1/c2ccc(Cl)cc2nc2n1CCC2`, the IC50 on Acetylcholinesterase stood at 19000 nM; on Butyrylcholinesterase, 10200 nM. Moreover, in series [1], the Ratio IC50 is 1.9.

With `O=C(CCCCC1CCSS1)NCCCC/N=c1/c2ccc(Cl)cc2nc2n1CCC2` (stereo unspecified), the IC50 against Acetylcholinesterase was 4580 nM; on Butyrylcholinesterase it was 170 nM. In series [1], the Ratio IC50 stood at 27.1.

With `O=C(CCCCC1CCSS1)NCCCCCC/N=c1/c2ccc(Cl)cc2nc2n1CCC2` (stereo unspecified), the IC50 at Acetylcholinesterase came out at 740 nM; against Butyrylcholinesterase, 26 nM. Moreover, in series [1], the Ratio IC50 turned out to be 28.8.

For `O=C(CCCCC1CCSS1)NCCC/N=c1/c2ccc(Cl)cc2nc2n1CCC2` (stereo unspecified), the results for the half-maximal inhibitory concentration (IC50) (on Acetylcholinesterase; at Butyrylcholinesterase; in series [2]) were 2840 nM, 2580 nM and 7510 nM, respectively. Besides, the Ratio IC50 in series [1] worked out at 1.1. Moreover, the Activity in series [3] is on record as 0.8.

Turning to `NCCCCC/N=c1/c2ccc(Cl)cc2nc2n1CCC2`, the IC50 against Acetylcholinesterase amounted to 170 nM; against Butyrylcholinesterase, 190 nM. For the same compound, in series [1], the Ratio IC50 is 0.9.

Turning to `N=c1c2ccccc2nc2n1CCC2`, the Ratio IC50 in series [1] came out at 1.8.

Regarding `O=C(CCCCC1CCSS1)NCCCCC/N=c1/c2ccc(Cl)cc2nc2n1CCC2` (stereo unspecified), the IC50 was found to be 4380 nM against Acetylcholinesterase and 53 nM at Butyrylcholinesterase. In addition, the Ratio IC50 in series [1] turned out to be 83.

Take `NCCCCCC/N=c1/c2ccc(Cl)cc2nc2n1CCC2`: the concentration for half-maximal inhibition (IC50) at Acetylcholinesterase is 1490 nM; at Butyrylcholinesterase it was 380 nM; in series [2], 6010 nM. Further, the Ratio IC50 in series [1] amounted to 3.9. The Activity in series [3] was found to be 0.2.

With `NCCCC/N=c1/c2ccc(Cl)cc2nc2n1CCC2`, the values for the concentration for half-maximal inhibition (IC50) against Acetylcholinesterase and at Butyrylcholinesterase were 480 nM and 720 nM, respectively. Moreover, the Ratio IC50 in series [1] was determined as 0.7.

Consider `CCCC/N=c1/c2ccc(Cl)cc2nc2n1CCC2`, for which the Ratio IC50 in series [1] stood at 1.7.

For the compound `Clc1ccc2/c(=N/CCCCCCCC/N=c3/c4ccc(Cl)cc4nc4n3CCC4)n3c(nc2c1)CCC3`, the values for the concentration for half-maximal inhibition (IC50) on Acetylcholinesterase and on Butyrylcholinesterase were 50 nM and 45 nM, respectively.

Consider `O=C(CCCCC1CCSS1)NCCCCCCCC/N=c1/c2ccc(Cl)cc2nc2n1CCC2` (stereo unspecified), for which the IC50 was 468 nM against Acetylcholinesterase, 5.7 nM at Butyrylcholinesterase and 10200 nM in series [2]. In addition, in series [1], the Ratio IC50 is 82. Besides, the Activity in series [3] came to 0.5.

In the case of `O=C(O)CCCCC1CCSS1` (stereo not drawn) [LIPOIC ACID, ALPHA], in series [3], the Activity came out at 0.6.

On to `O=C(CCCCC1CCSS1)NCCCCCCC/N=c1/c2ccc(Cl)cc2nc2n1CCC2` (stereo unspecified), for which the half-maximal inhibitory concentration (IC50) against Acetylcholinesterase is 1940 nM; against Butyrylcholinesterase, 14 nM. Further, the Ratio IC50 in series [1] is 134.

In the case of `NCCCCCCCC/N=c1/c2ccccc2nc2n1CCCCCC2`, the results for the IC50 (at Acetylcholinesterase; at Butyrylcholinesterase; in series [2]) were 3400 nM, 46 nM and 3740 nM, respectively. The Ratio IC50 in series [1] is 73.9. Moreover, the Activity in series [3] was 0.1.

In general, IC50 refers to the concentration at which inhibition is half-maximal. A lower IC50 goes with higher potency. What is called inhibition is the share of the control response that was lost under treatment. Higher therefore signals strong suppression.

Source of the values: ChEMBL document CHEMBL1149888 (Bioorg Med Chem, 2008).
